Experimental data published in ChEMBL document CHEMBL2034859, “Simple, fast and efficient synthesis of β-keto esters from the esters of heteroaryl compounds, its antimicrobial study and cytotoxicity towards various cancer cell lines” (Bioorg Med Chem Lett, 2012).
In brackets after ≈: the same amount, converted by molar mass.

Tests used:
ACHN = assay: Cytotoxicity against human ACHN cells at 10 uM after 48 hrs by WST-1 assay; assay type: functional
Summary of the method: (§1)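 Cells from ATCC were grown in DMEM with 10% heat-inactivated FBS at 37 °C in 5% CO2. Log-phase cells were seeded at 5 × 10^3 per well and left to recover overnight. They were then exposed to a range of compound concentrations for 48 h, with 0.2% DMSO as the vehicle control. CCK-8 (WST) reagent was added for 2 h and absorbance was measured.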

NCI-H460 = assay: Cytotoxicity against human NCI-H460 cells at 10 uM after 48 hrs by WST-1 assay; assay type: functional
Summary of the method: (§2)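 Cells from ATCC, grown in DMEM with 10% heat-inactivated FBS at 37 °C in humidified 5% CO2. Log-phase cells seeded at 5 × 10^3 cells/well and left to recover overnight, then exposed to varying compound concentrations for 48 h. Controls received medium with 0.2% DMSO vehicle. CCK-8 ([…]) reagent added at 5 µL/well for 2 h, then absorbance read.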

HCT-116 = assay: Cytotoxicity against human HCT116 cells at 10 uM after 48 hrs by WST-1 assay; assay type: functional; summary of the method: as §1
Calu-1 = assay: Cytotoxicity against human Calu1 cells at 10 uM after 48 hrs by WST-1 assay; assay type: functional; summary of the method: as §1
PANC-1 = assay: Cytotoxicity against human PANC1 cells at 10 uM after 48 hrs by WST-1 assay; assay type: functional; summary of the method: as §2
Aspergillus fumigatus [1] = assay: Antifungal activity against Aspergillus fumigatus NCIM 902 after 3 to 4 days by disc diffusion method; assay type: functional
Aspergillus flavus [2] = assay: Antifungal activity against Aspergillus flavus NCIM 524 after 3 to 4 days; assay type: functional
Escherichia coli [3] = assay: Antibacterial activity against Escherichia coli ATCC 25922 after 24 hrs; assay type: functional; conditions: ATCC 25922, 24 h
Klebsiella pneumoniae [4] = assay: Antibacterial activity against Klebsiella pneumoniae after 24 hrs; assay type: functional
[5] = tested on: Trichophyton mentagrophytes; assay: Antifungal activity against Trichophyton mentagrophytes after 3 to 4 days; assay type: functional
Summary of the method: (§3)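 Compounds were dissolved in DMSO and tested by serial plate dilution. Activity was read as the diameter of the inhibition zone, with ciclopiroxolamine as the reference standard. Penicillium marneffei and Trichophyton mentagrophytes were recultured isolates.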

Staphylococcus aureus [6] = assay: Antibacterial activity against Staphylococcus aureus ATCC 25923 after 24 hrs; assay type: functional; conditions: ATCC 25923, 24 h
Talaromyces marneffei [7] = assay: Antifungal activity against Penicillium marneffei after 3 to 4 days by disc diffusion method; assay type: functional
Escherichia coli [8] = assay: Antibacterial activity against Escherichia coli ATCC 25922 after 24 hrs by disc diffusion method; assay type: functional
Summary of the method: (§4)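 Disc diffusion susceptibility test. The Klebsiella pneumoniae strain was a recultured isolate, not an ATCC stock.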

Talaromyces marneffei [9] = assay: Antifungal activity against Penicillium marneffei after 3 to 4 days; assay type: functional
Klebsiella pneumoniae [10] = assay: Antibacterial activity against Klebsiella pneumoniae after 24 hrs by disc diffusion method; assay type: functional; summary of the method: as §4
Aspergillus flavus [11] = assay: Antifungal activity against Aspergillus flavus NCIM 524 after 3 to 4 days by serial plate dilution method
Staphylococcus aureus [12] = assay: Antibacterial activity against Staphylococcus aureus ATCC 25923 after 24 hrs by disc diffusion method; assay type: functional; summary of the method: as §4
[13] = tested on: Trichophyton mentagrophytes; assay: Antifungal activity against Trichophyton mentagrophytes after 3 to 4 days by disc diffusion method; assay type: functional
Pseudomonas aeruginosa [14] = assay: Antibacterial activity against Pseudomonas aeruginosa ATCC 27853 after 24 hrs; assay type: functional; conditions: ATCC 27853, 24 h
Aspergillus fumigatus [15] = assay: Antifungal activity against Aspergillus fumigatus NCIM 902 after 3 to 4 days; assay type: functional; summary of the method: as §3
Pseudomonas aeruginosa [16] = assay: Antibacterial activity against Pseudomonas aeruginosa ATCC 27853 after 24 hrs by disc diffusion method; assay type: functional; summary of the method: as §4

Compound | Activity (ACHN) [%] | Activity (NCI-H460) [%] | Activity (HCT-116) [%] | Activity (Calu-1) [%] | Activity (PANC-1) [%] | inhibition zone (IZ) (Aspergillus fumigatus [1]) [mm] | MIC (Aspergillus flavus [2]) [µg/mL] | MIC (Escherichia coli [3]) [µg/mL] | MIC (Klebsiella pneumoniae [4]) [µg/mL] | MIC [5] [µg/mL] | MIC (Staphylococcus aureus [6]) [µg/mL] | inhibition zone (IZ) (Talaromyces marneffei [7]) [mm] | inhibition zone (IZ) (Escherichia coli [8]) [mm] | MIC (Talaromyces marneffei [9]) [µg/mL] | inhibition zone (IZ) (Klebsiella pneumoniae [10]) [mm] | inhibition zone (IZ) (Aspergillus flavus [11]) [mm] | inhibition zone (IZ) (Staphylococcus aureus [12]) [mm] | inhibition zone (IZ) [13] [mm] | MIC (Pseudomonas aeruginosa [14]) [µg/mL] | MIC (Aspergillus fumigatus [15]) [µg/mL] | further results
CCOC(=O)CC(=O)c1cnc2ccccc2c1 | 20 | 20 | 28 | 23 | 26 | – | – | – | – | – | – | – | – | – | – | – | – | – | – | – | –
CCOC(=O)CC(=O)c1cccc2sc(Br)nc12 | 31 | 14 | 39 | 19 | 27 | 18 | 12.5 (≈ 38.1 µM) | 6.25 (≈ 19 µM) | 6.25 (≈ 19 µM) | 12.5 (≈ 38.1 µM) | 6.25 (≈ 19 µM) | 17 | 22 | 12.5 (≈ 38.1 µM) | 23 | 19 | 21 | 17 | 6.25 (≈ 19 µM) | 12.5 (≈ 38.1 µM) | inhibition zone (IZ) (Pseudomonas aeruginosa [16]): 22 mm
CCOC(=O)CC(=O)c1sc(Cl)nc1C | 37 | 24 | 48 | 32 | 29 | – | – | – | – | – | – | – | – | – | – | – | – | – | – | – | –
CCOC(=O)CC(=O)c1cnccn1 | 34 | 20 | 30 | 16 | 27 | – | – | – | – | – | – | – | – | – | – | – | – | – | – | – | –
CCOC(=O)CC(=O)c1ccncn1 | 15 | 13 | 20 | 12 | 35 | – | – | – | – | – | – | – | – | – | – | – | – | – | – | – | –
CCOC(=O)CC(=O)c1nccc2ccccc12 | 30 | 34 | 26 | 30 | 35 | 18 | 12.5 (≈ 51.4 µM) | 6.25 (≈ 25.7 µM) | 6.25 (≈ 25.7 µM) | 12.5 (≈ 51.4 µM) | 6.25 (≈ 25.7 µM) | 18 | 19 | 12.5 (≈ 51.4 µM) | 22 | 15 | 22 | 17 | 6.25 (≈ 25.7 µM) | 12.5 (≈ 51.4 µM) | inhibition zone (IZ) (Pseudomonas aeruginosa [16]): 20 mm
CCOC(=O)CC(=O)c1cnc(Cl)cn1 | 30 | 34 | 40 | 31 | 14 | 26 | 6.25 (≈ 27.3 µM) | 6.25 (≈ 27.3 µM) | 6.25 (≈ 27.3 µM) | 6.25 (≈ 27.3 µM) | 6.25 (≈ 27.3 µM) | 24 | 24 | 6.25 (≈ 27.3 µM) | 20 | 22 | 23 | 25 | 6.25 (≈ 27.3 µM) | 6.25 (≈ 27.3 µM) | inhibition zone (IZ) (Pseudomonas aeruginosa [16]): 21 mm
CCOC(=O)CC(=O)c1cc2ccccc2cn1 | 30 | 17 | 29 | 21 | 23 | 23 | 6.25 (≈ 25.7 µM) | 12.5 (≈ 51.4 µM) | 12.5 (≈ 51.4 µM) | 6.25 (≈ 25.7 µM) | 12.5 (≈ 51.4 µM) | 25 | 19 | 6.25 (≈ 25.7 µM) | 23 | 27 | 16 | 23 | 12.5 (≈ 51.4 µM) | 6.25 (≈ 25.7 µM) | inhibition zone (IZ) (Pseudomonas aeruginosa [16]): 22 mm
CCOC(=O)CC(=O)c1nccn1C | 30 | 14 | 11 | 30 | 35 | – | – | – | – | – | – | – | – | – | – | – | – | – | – | – | –
CCOC(=O)CC(=O)c1cccnc1 | 30 | 19 | 30 | 30 | 35 | – | – | – | – | – | – | – | – | – | – | – | – | – | – | – | –
CCOC(=O)CC(=O)c1ccncc1 | 31 | 10 | 39 | 12 | 10 | – | – | – | – | – | – | – | – | – | – | – | – | – | – | – | –
CCOC(=O)CC(=O)c1cn(C(=O)OC(C)(C)C)c2ccccc12 | 30 | 39 | 33 | 20 | 23 | – | – | – | – | – | – | – | – | – | – | – | – | – | – | – | –
CCOC(=O)CC(=O)c1ncccn1 | 10 | 20 | 23 | 17 | 37 | 25 | 12.5 (≈ 64.4 µM) | 6.25 (≈ 32.2 µM) | 6.25 (≈ 32.2 µM) | 12.5 (≈ 64.4 µM) | 6.25 (≈ 32.2 µM) | 17 | 24 | 12.5 (≈ 64.4 µM) | 23 | 22 | 22 | 18 | 6.25 (≈ 32.2 µM) | 12.5 (≈ 64.4 µM) | inhibition zone (IZ) (Pseudomonas aeruginosa [16]): 22 mm
CCOC(=O)CC(=O)c1nccn1CCOC | 21 | 14 | 28 | 24 | 26 | – | – | – | – | – | – | – | – | – | – | – | – | – | – | – | –
CCOC(=O)C(C)C(=O)c1nccc2ccccc12 (stereo unspecified) | 25 | 19 | 24 | 20 | 30 | – | – | – | – | – | – | – | – | – | – | – | – | – | – | – | –
CCOC(=O)CC(=O)c1ccccn1 | 25 | 36 | 21 | 22 | 27 | – | – | – | – | – | – | – | – | – | – | – | – | – | – | – | –
Cc1cc(C2CCCCC2)n(O)c(=O)c1.NCCO [CICLOPIROX OLAMINE] | – | – | – | – | – | 26 | 3.12 | – | – | 3.12 | – | 23 | – | 6.25 | – | 27 | – | 27 | – | 6.25 | –
O=C(O)c1cn(C2CC2)c2cc(N3CCNCC3)c(F)cc2c1=O [CIPROFLOXACIN] | – | – | – | – | – | – | – | 6.25 (≈ 18.9 µM) | 6.25 (≈ 18.9 µM) | – | 6.25 (≈ 18.9 µM) | – | 32 | – | 23 | – | 23 | – | 6.25 (≈ 18.9 µM) | – | inhibition zone (IZ) (Pseudomonas aeruginosa [16]): 28 mm
